Experiments:
Mus musculus [1] = species on record: Mus musculus; experiment: Compound was tested for the drug concentration that inhibited cell growth by 50% compared to untreated control cultures of Panc 02 cells; type: functional, cell-based; settings: Panc02
How it was run: (§1)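 Exponentially growing cells, seeded at 1.5×10^4 cells/mL in McCoy's 5A with 10% FCS, exposed to drug over 2×10^-5 to 2×10^-12 M for 6 days at 37 °C. Cells fixed in 10% formaldehyde, stained with 0.1% crystal violet, and counted by inverted phase-contrast microscopy. IC50 taken from dose-response curves of surviving fraction versus untreated controls; mean of duplicates.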

[2] = Compound was tested for the drug concentration that inhibited cell growth by 50% compared to untreated control cultures of CA 755 cells(murine carcinoma 755 cells); type: functional; settings: Mus musculus; how it was run: as §1
Mus musculus [3] = species on record: Mus musculus; experiment: Compound was tested for the drug concentration that inhibited cell growth by 50% compared to un treated control cultures of Panc 02 cells; type: functional, cell-based; settings: Panc02; how it was run: as §1
[4] = Compound was tested for the drug concentration that inhibited cell growth by 50% compared to un treated control cultures of CA 755 cells(murine carcinoma 755 cells); type: functional, Mus musculus; how it was run: as §1
CHO [5] = experiment: Drug concentration that inhibit cell growth by 50% compared to un treated control cultures of CHO cells (for 6 days at 37 degree Centigrade); type: functional, cell-based; settings: Cricetulus griseus, 144 h; how it was run: as §1
CHO [6] = experiment: Compound was tested for the drug concentration that inhibited cell growth by 50% compared to un treated control cultures of CHO /DOX cell line; type: functional, cell-based; settings: Cricetulus griseus; how it was run: as §1

## COc1cccc2c1C(=O)c1c(O)c3c(c(O)c1C2=O)C[C@@](O)(C(=O)CO)C[C@@H]3O[C@H]1C[C@H](N)[C@H](O)[C@H](C)O1 [DOXORUBICIN]
Mus musculus [1]
  IC50: 0.065 µM
[2]
  IC50: 0.014 µM

## COc1cccc2c1C(=O)c1c(O)c3c(c(O)c1C2=O)CC(O)(C(=O)CO)CC3OC1CC(NCCC(C)(C)C(OC(C)=O)OC(C)=O)C(O)C(C)O1 (stereo not given)
Mus musculus [3]
  IC50: 0.095 µM
[4]
  IC50: 0.09 µM
CHO [5]
  IC50: 0.12 µM
CHO [6]
  IC50: 0.29 µM

## COc1cccc2c1C(=O)c1c(O)c3c(c(O)c1C2=O)CC(O)(C(=O)CO)CC3OC1CC(NCCOCCC(OC(C)=O)OC(C)=O)C(O)C(C)O1 (stereo not given)
Mus musculus [3]
  IC50: 0.06 µM
CHO [5]
  IC50: 0.055 µM
CHO [6]
  IC50: 0.096 µM

## COc1cccc2c1C(=O)c1c(O)c3c(c(O)c1C2=O)CC(O)(C(=O)CO)CC3OC1CC(N(C)CCCCC(OC(C)=O)OC(C)=O)C(O)C(C)O1 (stereo not given)
Mus musculus [3]
  IC50: 0.14 µM
[4]
  IC50: 0.13 µM
CHO [5]
  IC50: 0.065 µM
CHO [6]
  IC50: 0.185 µM

## COc1cccc2c1C(=O)c1c(O)c3c(c(O)c1C2=O)CC(O)(C(=O)CO)CC3OC1CC(NCCCCCCCC(OC(C)=O)OC(C)=O)C(O)C(C)O1 (stereo not given)
Mus musculus [3]
  IC50: 0.11 µM
[4]
  IC50: 0.014 µM
CHO [5]
  IC50: 0.25 µM
CHO [6]
  IC50: 0.17 µM

## COc1cccc2c1C(=O)c1c(O)c3c(c(O)c1C2=O)CC(O)(C(=O)CO)CC3OC1CC(NCCCCCC(OC(C)=O)OC(C)=O)C(O)C(C)O1 (stereo not given)
Mus musculus [3]
  IC50: 0.014 µM
[4]
  IC50: 0.0031 µM
CHO [5]
  IC50: 0.026 µM
CHO [6]
  IC50: 0.013 µM

## COc1cccc2c1C(=O)c1c(O)c3c(c(O)c1C2=O)CC(O)(C(=O)CO)CC3OC1CC(NCCCCCOC(C)=O)C(O)C(C)O1 (stereo not given)
Mus musculus [3]
  IC50: 0.067 µM
[4]
  IC50: 0.14 µM
CHO [5]
  IC50: 0.083 µM
CHO [6]
  IC50: 0.35 µM

## COc1cccc2c1C(=O)c1c(O)c3c(c(O)c1C2=O)CC(O)(C(=O)CO)CC3OC1CC(NCCCOCCC(OC(C)=O)OC(C)=O)C(O)C(C)O1 (stereo not given)
Mus musculus [3]
  IC50: 0.08 µM
[4]
  IC50: 0.09 µM
CHO [5]
  IC50: 0.1 µM
CHO [6]
  IC50: 0.21 µM

## COc1cccc2c1C(=O)c1c(O)c3c(c(O)c1C2=O)CC(O)(C(=O)CO)CC3OC1CC(NCCCC(=O)O)C(O)C(C)O1 (stereo not given)
Mus musculus [3]
  IC50: 0.24 µM
[4]
  IC50: 0.15 µM
CHO [5]
  IC50: 0.203 µM
CHO [6]
  IC50: 0.95 µM

## CCCCCNC1CC(OC2CC(O)(C(=O)CO)Cc3c(O)c4c(c(O)c32)C(=O)c2c(OC)cccc2C4=O)OC(C)C1O (stereo not given)
Mus musculus [3]
  IC50: 0.1 µM
[4]
  IC50: 0.033 µM
